Measurements reported in ChEMBL document CHEMBL1158088, “Bioactive triterpene glycosides from the sea cucumber Holothuria fuscocinerea” (J Nat Prod, 2006).

Key:
[1] = system: HL-60; assay: Cytotoxicity against human HL-60 cells after 72 hrs by MTT assay; assay type: functional, cell-based; conditions: HL-60, 72 h
Method in brief: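 HL-60 human leukemia cells exposed to glycosides for 72 h; viability read by MTT colorimetric assay in 96-well microplates. Dose–response curves plotted; IC50 = concentration giving 50% reduction of absorption versus control cells. Three independent experiments, each concentration in triplicate wells; mean ± SD. 10-Hydroxycamptothecine as positive control.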

[2] = system: Bel-7402; assay: Cytotoxicity against human Bel-7402 cells after 72 hrs by sulforhodamine B assay; assay type: functional, cell-based; conditions: Bel-7402, 72 h
Method in brief: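 BEL-7402 human hepatoma cells treated 72 h; cell protein measured by sulforhodamine B assay. IC50 taken from dose–response curves as concentration causing 50% drop in absorption relative to control cells. Means ± SD of three independent experiments, triplicate wells per concentration. 10-Hydroxycamptothecine served as positive control.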

## CO[C@@H]1[C@@H](O)[C@H](O[C@@H]2[C@@H](O)[C@H](O[C@H]3[C@H](O)[C@@H](O)[C@H](O[C@H]4[C@H](O[C@H]5CC[C@]6(C)C7=C[C@H](O)[C@@]89C(=O)O[C@@](C)(C(=O)CCC(C)(C)OC(C)=O)[C@H]8CC[C@@]9(C)[C@@H]7CC[C@H]6C5(C)C)OC[C@@H](OS(=O)(=O)O)[C@@H]4O)O[C@@H]3C)O[C@H](CO)[C@H]2O)O[C@H](CO)[C@H]1O [FUSCOCINEROSIDE A]
[1]
  IC50: 6.21 µM
[2]
  IC50: 5.58 µM

## CO[C@@H]1[C@@H](O)[C@H](O[C@@H]2[C@@H](O)[C@H](O[C@H]3[C@H](O)[C@@H](O)[C@H](O[C@H]4[C@H](O[C@H]5CC[C@]6(C)C7=C[C@H](O)[C@@]89C(=O)O[C@@](C)(C(=O)CCC(C)C)[C@H]8CC[C@@]9(C)[C@@H]7CC[C@H]6C5(C)C)OC[C@@H](OS(=O)(=O)O)[C@@H]4O)O[C@@H]3C)O[C@H](CO)[C@H]2O)O[C@H](CO)[C@H]1O [FUSCOCINEROSIDE B]
[1]
  IC50: 3.75 µM
[2]
  IC50: 2.64 µM

## CO[C@@H]1[C@@H](O)[C@H](O[C@@H]2[C@@H](O)[C@H](O[C@H]3[C@H](O)[C@@H](O)[C@H](O[C@H]4[C@H](O[C@H]5CC[C@]6(C)C7=C[C@H](O)[C@@]89C(=O)O[C@@](C)(C%10CCC(C)(C)O%10)[C@H]8CC[C@@]9(C)[C@@H]7CC[C@H]6C5(C)C)OC[C@@H](OS(=O)(=O)O)[C@@H]4O)O[C@@H]3C)O[C@H](CO)[C@H]2O)O[C@H](CO)[C@H]1O (some centres not stated) [FUSCOCINEROSIDE C]
[1]
  IC50: 0.88 µM
[2]
  IC50: 0.58 µM

## CO[C@@H]1[C@@H](O)[C@H](O[C@@H]2[C@@H](O)[C@H](O[C@H]3[C@H](O)[C@@H](O)[C@H](O[C@H]4[C@H](O[C@H]5CC[C@]6(C)C7=C[C@H](O)[C@@]89C(=O)O[C@@](C)(C%10CCC(C)(C)O%10)[C@@]8(O)CC[C@@]9(C)[C@@H]7CC[C@H]6C5(C)C)OC[C@@H](OS(=O)(=O)O)[C@@H]4O)O[C@@H]3C)O[C@H](CO)[C@H]2O)O[C@H](CO)[C@H]1O (some centres not stated) [HOLOTHURIN A]
[1]
  IC50: 4.42 µM
[2]
  IC50: 0.76 µM

## CC[C@@]1(O)C(=O)OCc2c1cc1n(c2=O)Cc2cc3cc(O)ccc3nc2-1 [HYDROXYCAMPTOTHECIN]
[1]
  IC50: 0.41 µM
[2]
  IC50: 0.28 µM

## CO[C@@H]1[C@@H](O)[C@H](O[C@@H]2[C@@H](O)[C@H](O[C@H]3[C@H](O)[C@@H](O)[C@H](O[C@H]4[C@H](O[C@H]5CC[C@]6(C)C7=C[C@H](O)[C@@]89C(=O)O[C@@](C)(CCCC(C)C)[C@H]8CC[C@@]9(C)[C@@H]7CC[C@H]6C5(C)C)OC[C@@H](OS(=O)(=O)O)[C@@H]4O)O[C@@H]3C)O[C@H](CO)[C@H]2O)O[C@H](CO)[C@H]1O [PERVICOSIDE C]
[1]
  IC50: 4.48 µM
[2]
  IC50: 0.66 µM
